In brackets after ≈: the same amount, converted by molar mass. Square brackets hold non-standard residues; d marks the D form. Peptide text beside a SMILES is read from it. * marks the point of attachment. Benzoyl(4-(4-hexylphenyl)) = CCCCCCc1ccc(-c2ccc(C(=O)*)cc2)cc1; X1 = C[C@H](N*)B1OC2C[C@@H]3C[C@@H](C3(C)C)[C@]2(C)O1; Orn = NCCC[C@H](N)C(=O)O
Tests used:
[1] = molecular target: Signal peptidase I (Escherichia coli K-12) (UniProt P00803); assay: Inhibition of Escherichia coli type 1 signal peptidase lepB assessed as residual activity at 1.25 uM preincubated for 10 mins followed by Dabcyl-VGGTATAYGAFSRPGLE-(EDANS)-OH substrate addition measured after 2 hrs by FRET based assay (reference value: 100%)
Signal peptidase I (Escherichia coli K-12), sequence (P00803 whole entry): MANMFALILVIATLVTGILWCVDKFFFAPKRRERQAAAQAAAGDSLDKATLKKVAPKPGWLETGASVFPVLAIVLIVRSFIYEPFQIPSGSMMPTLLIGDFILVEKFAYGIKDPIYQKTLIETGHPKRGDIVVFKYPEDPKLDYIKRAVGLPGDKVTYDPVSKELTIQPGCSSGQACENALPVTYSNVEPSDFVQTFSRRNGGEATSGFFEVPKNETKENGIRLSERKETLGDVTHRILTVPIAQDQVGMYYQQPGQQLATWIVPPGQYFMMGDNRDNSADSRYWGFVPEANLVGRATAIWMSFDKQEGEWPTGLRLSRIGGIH
Summary of the method: (§1)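 EcLepB (about 50 nM estimated) preincubated 10 min with compound. Reaction started with Dabcyl/EDANS FRET peptide at 8 µM final (Km 20 µM). Fluorescence followed continuously at 535 nm, 22 °C, for 2 h. Cleavage rates plotted against inhibitor concentration; IC50 from non-linear regression of sigmoidal dose-response curves.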

[2] = tested on: HepG2; assay: Cytotoxicity against human HepG2 cells after 72 hrs by FMSA; assay type: cell-based; conditions: HepG2, 72 h
Summary of the method: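 HepG2 (ATCC) grown in EMEM with 10% FBS, pen/strep, 2 mM L-glutamine, used up to 20 passages. Seeded at 1000 cells/well, cultured overnight, then dosed acoustically from DMSO stocks. Eight two-fold dilutions in duplicate from top 64 or 32 µM; 72 h at 37 °C, 5% CO2. Fluorescein diacetate hydrolysis read at ex 485/em 530 nm; IC50 by non-linear regression.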

[3] = Hemolytic activity in human RBC at 100 uM after 45 mins by spectrophotometric method relative to control; assay type: ADME, cell-based, Erythrocyte; conditions: red blood cells (erythrocytes), read-out: Activity
Summary of the method: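 Heparinized human blood; red cells washed three times in Tyrode buffer pH 7.4. Compound at 100 µM final with 1% DMSO and 50% RBC, shaken (250 rpm) 45 min at 37 °C. Cells pelleted (1000 × g, 10 min); supernatant haemoglobin at 540 nm. Percent lysis relative to buffer-only and 2% Triton X-100 controls.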

[4] = molecular target: Signal peptidase I (Escherichia coli K-12) (UniProt P00803); assay: Inhibition of Escherichia coli type 1 signal peptidase lepB assessed as residual activity at 5 uM preincubated for 10 mins followed by Dabcyl-VGGTATAYGAFSRPGLE-(EDANS)-OH substrate addition measured after 2 hrs by FRET based assay (reference value: 100%); summary of the method: as §1
[5] = tested on: Staphylococcus aureus; assay: Antibacterial activity against Staphylococcus aureus ATCC 29213 after 16 to 20 hrs by broth microdilution method; assay type: functional
Summary of the method: (§2)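 Broth microdilution in cation-adjusted Mueller-Hinton II per EUCAST/CLSI; two-fold compound series 64 down to 0.25 µg/mL final. Inoculum from fresh colonies (non-selective agar, 18-24 h, 35 ± 2 °C), adjusted to 0.5 McFarland, diluted to about 5 × 10^5 CFU/mL final. Static incubation 16-20 h at 35 ± 2 °C; MIC read visually as complete growth inhibition against medium-only wells.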

[6] = tested on: Klebsiella pneumoniae; assay: Antibacterial activity against Klebsiella pneumoniae ATCC 13883 after 16 to 20 hrs by broth microdilution method; assay type: functional; summary of the method: as §2
[7] = molecular target: Signal peptidase I (Escherichia coli K-12) (UniProt P00803); assay: Inhibition of Escherichia coli type 1 signal peptidase lepB assessed as residual activity at 0.625 uM preincubated for 10 mins followed by Dabcyl-VGGTATAYGAFSRPGLE-(EDANS)-OH substrate addition measured after 2 hrs by FRET based assay (reference value: 100%); summary of the method: as §1
[8] = molecular target: Signal peptidase I (Escherichia coli K-12) (UniProt P00803); assay: Inhibition of Escherichia coli type 1 signal peptidase lepB assessed as residual activity at 0.0391 uM preincubated for 10 mins followed by Dabcyl-VGGTATAYGAFSRPGLE-(EDANS)-OH substrate addition measured after 2 hrs by FRET based assay (reference value: 100%); summary of the method: as §1
[9] = tested on: Escherichia coli; assay: Antibacterial activity against Escherichia coli D22 CGSG 5163 harboring Ips mutant after 16 to 20 hrs by broth microdilution method; assay type: functional
Summary of the method: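 Broth microdilution in cation-adjusted Mueller-Hinton II broth, following EUCAST and CLSI guidelines. Two-fold series at final concentrations 64 down to 0.25 µg/mL, with medium-only and growth controls. Inoculum from fresh colonies (18-24 h, 35 °C ± 2 °C) adjusted to 0.5 McFarland, final ≈5 × 10^5 CFU/mL. Plates incubated unshaken 16-20 h at 35 °C ± 2 °C. MIC read visually as complete inhibition of growth.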

[10] = molecular target: Signal peptidase I (Escherichia coli K-12) (UniProt P00803); assay: Inhibition of Escherichia coli type 1 signal peptidase lepB assessed as residual activity at 2.5 uM preincubated for 10 mins followed by Dabcyl-VGGTATAYGAFSRPGLE-(EDANS)-OH substrate addition measured after 2 hrs by FRET based assay (reference value: 100%); summary of the method: as §1
[11] = tested on: Pseudomonas aeruginosa; assay: Antibacterial activity against efflux defective Pseudomonas aeruginosa PAO750 after 16 to 20 hrs by broth microdilution method; assay type: functional; summary of the method: as §2
[12] = tested on: Acinetobacter baumannii; assay: Antibacterial activity against Acinetobacter baumannii ATCC 19606 after 16 to 20 hrs by broth microdilution method; assay type: functional; conditions: ATCC 19606 = CIP 70.34 = JCM 6841; summary of the method: as §2
[13] = molecular target: Signal peptidase I (Escherichia coli K-12) (UniProt P00803); assay: Inhibition of Escherichia coli type 1 signal peptidase lepB assessed as residual activity at 0.1563 uM preincubated for 10 mins followed by Dabcyl-VGGTATAYGAFSRPGLE-(EDANS)-OH substrate addition measured after 2 hrs by FRET based assay (reference value: 100%); summary of the method: as §1
[14] = tested on: Escherichia coli; assay: Antibacterial activity against Escherichia coli ATCC 25922 after 16 to 20 hrs by broth microdilution method; assay type: functional; summary of the method: as §2
[15] = molecular target: Signal peptidase I (Escherichia coli K-12) (UniProt P00803); assay: Inhibition of Escherichia coli type 1 signal peptidase lepB assessed as residual activity at 0.0012 uM preincubated for 10 mins followed by Dabcyl-VGGTATAYGAFSRPGLE-(EDANS)-OH substrate addition measured after 2 hrs by FRET based assay (reference value: 100%); summary of the method: as §1
[16] = tested on: Pseudomonas aeruginosa; assay: Antibacterial activity against Pseudomonas aeruginosa PAO1 after 16 to 20 hrs by broth microdilution method; assay type: functional; summary of the method: as §2
[17] = molecular target: Signal peptidase I (Escherichia coli K-12) (UniProt P00803); assay: Inhibition of Escherichia coli type 1 signal peptidase lepB assessed as residual activity at 0.0195 uM preincubated for 10 mins followed by Dabcyl-VGGTATAYGAFSRPGLE-(EDANS)-OH substrate addition measured after 2 hrs by FRET based assay (reference value: 100%); summary of the method: as §1
[18] = molecular target: Signal peptidase I (Escherichia coli K-12, UniProt P00803); assay: Inhibition of Escherichia coli type 1 signal peptidase lepB preincubated for 10 mins followed by Dabcyl-VGGTATAYGAFSRPGLE-(EDANS)-OH substrate addition measured after 2 hrs by FRET based assay; summary of the method: as §1
Signal peptidase I, sequence (P00803 whole entry): as above

[19] = molecular target: Signal peptidase I (Escherichia coli K-12) (UniProt P00803); assay: Inhibition of Escherichia coli type 1 signal peptidase lepB assessed as residual activity at 0.0049 uM preincubated for 10 mins followed by Dabcyl-VGGTATAYGAFSRPGLE-(EDANS)-OH substrate addition measured after 2 hrs by FRET based assay (reference value: 100%); summary of the method: as §1
[20] = molecular target: Signal peptidase I (Escherichia coli K-12) (UniProt P00803); assay: Inhibition of Escherichia coli type 1 signal peptidase lepB assessed as residual activity at 0.0781 uM preincubated for 10 mins followed by Dabcyl-VGGTATAYGAFSRPGLE-(EDANS)-OH substrate addition measured after 2 hrs by FRET based assay (reference value: 100%); summary of the method: as §1
[21] = molecular target: Signal peptidase I (Escherichia coli K-12) (UniProt P00803); assay: Inhibition of Escherichia coli type 1 signal peptidase lepB assessed as residual activity at 0.0024 uM preincubated for 10 mins followed by Dabcyl-VGGTATAYGAFSRPGLE-(EDANS)-OH substrate addition measured after 2 hrs by FRET based assay (reference value: 100%); summary of the method: as §1
[22] = molecular target: Signal peptidase I (Escherichia coli K-12) (UniProt P00803); assay: Inhibition of Escherichia coli type 1 signal peptidase lepB assessed as residual activity at 10 uM preincubated for 10 mins followed by Dabcyl-VGGTATAYGAFSRPGLE-(EDANS)-OH substrate addition measured after 2 hrs by FRET based assay (reference value: 100%); summary of the method: as §1
[23] = molecular target: Signal peptidase I (Escherichia coli K-12) (UniProt P00803); assay: Inhibition of Escherichia coli type 1 signal peptidase lepB assessed as residual activity at 0.0006 uM preincubated for 10 mins followed by Dabcyl-VGGTATAYGAFSRPGLE-(EDANS)-OH substrate addition measured after 2 hrs by FRET based assay (reference value: 100%); summary of the method: as §1
[24] = molecular target: Signal peptidase I (Escherichia coli K-12) (UniProt P00803); assay: Inhibition of Escherichia coli type 1 signal peptidase lepB assessed as residual activity at 0.3125 uM preincubated for 10 mins followed by Dabcyl-VGGTATAYGAFSRPGLE-(EDANS)-OH substrate addition measured after 2 hrs by FRET based assay (reference value: 100%); summary of the method: as §1
[25] = tested on: Escherichia coli; assay: Antibacterial activity against tolC deficient Escherichia coli CH3130 after 16 to 20 hrs by broth microdilution method; assay type: functional; summary of the method: as §2
[26] = molecular target: Signal peptidase I (Escherichia coli K-12) (UniProt P00803); assay: Inhibition of Escherichia coli type 1 signal peptidase lepB assessed as residual activity at 0.0098 uM preincubated for 10 mins followed by Dabcyl-VGGTATAYGAFSRPGLE-(EDANS)-OH substrate addition measured after 2 hrs by FRET based assay (reference value: 100%); summary of the method: as §1

Which results are given for `CCCCCCc1ccc(-c2ccc(C(=O)N[C@@H](CCCN)C(=O)N[C@H](C(=O)N[C@@H](C)C(=O)N[C@@H](CC(N)=O)C(=O)N[C@@H](C)B3OC4C[C@@H]5C[C@@H](C5(C)C)[C@]4(C)O3)[C@@H](C)O)cc2)cc1` (stereo partly specified) ({Benzoyl(4-(4-hexylphenyl))}-[Orn]TAN-X1)?
Activity [1]: 8.5%; IC50 [2]: 11.7 µM; hemolysis at 0.75 h, 100 µM [3]: 11.7%; Activity [4]: 1.8%; MIC [5]: 0.025 µg/mL (≈ 0.0282 µM); MIC [6]: 2 µg/mL (≈ 2.25 µM); Activity [7]: -9.9%; Activity [8]: 24.9%; MIC [9]: 0.5 µg/mL (≈ 0.563 µM); Activity [10]: -0.2%; MIC [11]: 32 µg/mL (≈ 36 µM); MIC [12]: 4 µg/mL (≈ 4.5 µM); Activity [13]: -1.3%; MIC [14]: 8 µg/mL (≈ 9.01 µM); Activity [15]: 98.6%; MIC [16]: 64 µg/mL (≈ 72.1 µM); Activity [17]: 42.9%; IC50 [18]: 0.017 µM; Activity [19]: 87.3%; Activity [20]: 20.5%; Activity [21]: 91.9%; Activity [22]: 6.3%; Activity [23]: 114%; Activity [24]: 3.5%; MIC [25]: 2 µg/mL (≈ 2.25 µM); Activity [26]: 70.6%

Source: ChEMBL document CHEMBL4270642, “Boronic ester-linked macrocyclic lipopeptides as serine protease inhibitors targeting Escherichia coli type I signal peptidase” (Eur J Med Chem, 2018)
